In ChEMBL document CHEMBL4422636, “Investigation of the structural requirements for N-methyl-D-aspartate receptor positive and negative allosteric modulators based on 2-naphthoic acid” (Eur J Med Chem, 2019):
Activity calls are given as the source filed them. The calls are words filed in the database; no cut-off is given here.

Key:
[1] = target: Glutamate receptor ionotropic, NMDA 2A (Rattus norvegicus) (UniProt Q00959); assay: Allosteric modulation of rat GluN2A expressed in Xenopus laevis oocytes assessed as L-glutamate/glycine-induced current response at 100 uM at holding potential -60 mV by two-electrode voltage clamp method relative to L-glutamate/glycine; format: cell-based
Outline: (§1)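 GluN1a with one GluN2 subunit; RNAs mixed 1:1–3 molar, 15–30 ng total injected into Xenopus oocytes, which were held in ND-96 at 17°C for 1–5 days. TEVC at −60 mV in 116 mM NaCl, 2 mM KCl, 0.3 mM BaCl2, 5 mM HEPES, pH 7.4. […] Reported as % of agonist-alone response, mean ± s.e.m., n≥4.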

[2] = target: Glutamate receptor ionotropic, NMDA 2B (Rattus norvegicus) (UniProt Q00960); assay: Allosteric modulation of rat GluN2B expressed in Xenopus laevis oocytes assessed as L-glutamate/glycine-induced current response at 100 uM at holding potential -60 mV by two-electrode voltage clamp method relative to L-glutamate/glycine; format: cell-based; outline: as §1
Glutamate receptor ionotropic, NMDA 2B (Rattus norvegicus), sequence (Q00960 27-1482 limits assumed): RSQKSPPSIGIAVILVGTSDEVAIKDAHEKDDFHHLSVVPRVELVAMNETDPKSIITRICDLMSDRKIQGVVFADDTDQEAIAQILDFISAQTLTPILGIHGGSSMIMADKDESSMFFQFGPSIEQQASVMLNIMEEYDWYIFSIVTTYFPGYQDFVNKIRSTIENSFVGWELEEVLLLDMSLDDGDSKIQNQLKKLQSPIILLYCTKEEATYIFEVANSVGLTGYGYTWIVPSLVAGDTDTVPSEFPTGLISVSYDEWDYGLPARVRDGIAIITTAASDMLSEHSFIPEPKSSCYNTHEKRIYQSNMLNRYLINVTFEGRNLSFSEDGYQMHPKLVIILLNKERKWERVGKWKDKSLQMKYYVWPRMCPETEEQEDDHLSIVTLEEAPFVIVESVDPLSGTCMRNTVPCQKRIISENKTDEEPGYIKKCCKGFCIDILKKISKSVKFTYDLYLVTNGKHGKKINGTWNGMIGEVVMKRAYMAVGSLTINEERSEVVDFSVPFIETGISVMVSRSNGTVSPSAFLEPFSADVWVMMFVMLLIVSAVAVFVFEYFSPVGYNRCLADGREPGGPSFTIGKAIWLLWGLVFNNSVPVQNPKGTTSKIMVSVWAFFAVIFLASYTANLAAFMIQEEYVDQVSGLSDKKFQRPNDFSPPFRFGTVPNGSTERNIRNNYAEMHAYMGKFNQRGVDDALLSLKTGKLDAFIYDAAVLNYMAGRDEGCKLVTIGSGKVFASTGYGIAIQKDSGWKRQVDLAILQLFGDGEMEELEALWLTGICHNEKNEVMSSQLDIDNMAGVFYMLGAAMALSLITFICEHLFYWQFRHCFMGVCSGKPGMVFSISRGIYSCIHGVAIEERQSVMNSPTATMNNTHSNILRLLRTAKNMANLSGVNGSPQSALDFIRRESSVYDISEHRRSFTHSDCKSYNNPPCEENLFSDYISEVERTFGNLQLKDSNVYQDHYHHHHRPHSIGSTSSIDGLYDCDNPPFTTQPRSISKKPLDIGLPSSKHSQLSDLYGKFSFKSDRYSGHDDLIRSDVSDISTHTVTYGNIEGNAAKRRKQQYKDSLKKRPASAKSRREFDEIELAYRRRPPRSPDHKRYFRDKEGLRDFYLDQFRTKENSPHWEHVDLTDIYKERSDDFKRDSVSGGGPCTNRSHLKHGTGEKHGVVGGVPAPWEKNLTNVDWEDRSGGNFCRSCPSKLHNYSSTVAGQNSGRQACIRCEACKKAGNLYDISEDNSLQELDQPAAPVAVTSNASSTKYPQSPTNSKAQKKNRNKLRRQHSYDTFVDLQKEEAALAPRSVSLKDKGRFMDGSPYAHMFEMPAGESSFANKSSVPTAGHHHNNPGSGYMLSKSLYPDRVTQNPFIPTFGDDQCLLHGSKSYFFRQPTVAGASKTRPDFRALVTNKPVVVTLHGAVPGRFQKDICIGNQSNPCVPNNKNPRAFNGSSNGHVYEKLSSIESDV

[3] = target: Glutamate receptor ionotropic, NMDA 2C (Rattus norvegicus) (UniProt Q00961); assay: Allosteric modulation of rat GluN2C expressed in Xenopus laevis oocytes assessed as L-glutamate/glycine-induced current response at 100 uM at holding potential -60 mV by two-electrode voltage clamp method relative to L-glutamate/glycine; format: cell-based; outline: as §1
Glutamate receptor ionotropic, NMDA 2C (Rattus norvegicus), sequence (Q00961 20-1237 limits assumed): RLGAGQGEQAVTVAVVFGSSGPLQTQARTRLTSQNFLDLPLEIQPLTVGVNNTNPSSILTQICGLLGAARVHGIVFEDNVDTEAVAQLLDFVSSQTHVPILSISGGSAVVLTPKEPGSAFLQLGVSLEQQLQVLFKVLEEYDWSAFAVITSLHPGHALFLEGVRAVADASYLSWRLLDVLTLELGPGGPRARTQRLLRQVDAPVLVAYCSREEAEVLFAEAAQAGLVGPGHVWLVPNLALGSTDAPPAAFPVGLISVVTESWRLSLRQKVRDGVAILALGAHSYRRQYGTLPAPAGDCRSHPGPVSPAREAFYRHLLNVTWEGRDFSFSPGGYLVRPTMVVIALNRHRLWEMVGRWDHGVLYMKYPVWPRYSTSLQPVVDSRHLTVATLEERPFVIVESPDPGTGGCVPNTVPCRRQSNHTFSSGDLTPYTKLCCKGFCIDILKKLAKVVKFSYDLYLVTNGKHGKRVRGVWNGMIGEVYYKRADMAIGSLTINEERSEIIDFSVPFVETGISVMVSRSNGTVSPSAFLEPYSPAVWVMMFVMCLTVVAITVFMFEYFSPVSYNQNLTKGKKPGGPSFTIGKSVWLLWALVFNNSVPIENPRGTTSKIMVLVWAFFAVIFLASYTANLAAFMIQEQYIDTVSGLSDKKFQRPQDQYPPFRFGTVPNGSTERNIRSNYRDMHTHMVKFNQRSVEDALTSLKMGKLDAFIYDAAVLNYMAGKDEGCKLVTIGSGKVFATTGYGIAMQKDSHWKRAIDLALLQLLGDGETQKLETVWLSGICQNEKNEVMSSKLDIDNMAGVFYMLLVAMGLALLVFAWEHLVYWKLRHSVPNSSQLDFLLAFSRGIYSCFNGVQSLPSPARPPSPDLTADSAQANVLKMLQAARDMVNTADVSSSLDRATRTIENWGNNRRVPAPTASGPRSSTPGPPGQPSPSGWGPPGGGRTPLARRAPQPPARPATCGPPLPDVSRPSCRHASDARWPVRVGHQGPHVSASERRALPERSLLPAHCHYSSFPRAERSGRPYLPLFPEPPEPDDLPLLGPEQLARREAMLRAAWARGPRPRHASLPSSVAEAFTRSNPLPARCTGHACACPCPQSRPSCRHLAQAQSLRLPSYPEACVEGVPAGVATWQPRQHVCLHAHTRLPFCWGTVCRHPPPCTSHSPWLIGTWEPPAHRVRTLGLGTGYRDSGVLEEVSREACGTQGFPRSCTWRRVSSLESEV

[4] = target: Glutamate receptor ionotropic, NMDA 2D (Rattus norvegicus) (UniProt Q62645); assay: Allosteric modulation of rat GluN2D expressed in Xenopus laevis oocytes assessed as L-glutamate/glycine-induced current response at 100 uM at holding potential -60 mV by two-electrode voltage clamp method relative to L-glutamate/glycine; format: cell-based; outline: as §1
Glutamate receptor ionotropic, NMDA 2D (Rattus norvegicus), sequence (Q62645 whole entry): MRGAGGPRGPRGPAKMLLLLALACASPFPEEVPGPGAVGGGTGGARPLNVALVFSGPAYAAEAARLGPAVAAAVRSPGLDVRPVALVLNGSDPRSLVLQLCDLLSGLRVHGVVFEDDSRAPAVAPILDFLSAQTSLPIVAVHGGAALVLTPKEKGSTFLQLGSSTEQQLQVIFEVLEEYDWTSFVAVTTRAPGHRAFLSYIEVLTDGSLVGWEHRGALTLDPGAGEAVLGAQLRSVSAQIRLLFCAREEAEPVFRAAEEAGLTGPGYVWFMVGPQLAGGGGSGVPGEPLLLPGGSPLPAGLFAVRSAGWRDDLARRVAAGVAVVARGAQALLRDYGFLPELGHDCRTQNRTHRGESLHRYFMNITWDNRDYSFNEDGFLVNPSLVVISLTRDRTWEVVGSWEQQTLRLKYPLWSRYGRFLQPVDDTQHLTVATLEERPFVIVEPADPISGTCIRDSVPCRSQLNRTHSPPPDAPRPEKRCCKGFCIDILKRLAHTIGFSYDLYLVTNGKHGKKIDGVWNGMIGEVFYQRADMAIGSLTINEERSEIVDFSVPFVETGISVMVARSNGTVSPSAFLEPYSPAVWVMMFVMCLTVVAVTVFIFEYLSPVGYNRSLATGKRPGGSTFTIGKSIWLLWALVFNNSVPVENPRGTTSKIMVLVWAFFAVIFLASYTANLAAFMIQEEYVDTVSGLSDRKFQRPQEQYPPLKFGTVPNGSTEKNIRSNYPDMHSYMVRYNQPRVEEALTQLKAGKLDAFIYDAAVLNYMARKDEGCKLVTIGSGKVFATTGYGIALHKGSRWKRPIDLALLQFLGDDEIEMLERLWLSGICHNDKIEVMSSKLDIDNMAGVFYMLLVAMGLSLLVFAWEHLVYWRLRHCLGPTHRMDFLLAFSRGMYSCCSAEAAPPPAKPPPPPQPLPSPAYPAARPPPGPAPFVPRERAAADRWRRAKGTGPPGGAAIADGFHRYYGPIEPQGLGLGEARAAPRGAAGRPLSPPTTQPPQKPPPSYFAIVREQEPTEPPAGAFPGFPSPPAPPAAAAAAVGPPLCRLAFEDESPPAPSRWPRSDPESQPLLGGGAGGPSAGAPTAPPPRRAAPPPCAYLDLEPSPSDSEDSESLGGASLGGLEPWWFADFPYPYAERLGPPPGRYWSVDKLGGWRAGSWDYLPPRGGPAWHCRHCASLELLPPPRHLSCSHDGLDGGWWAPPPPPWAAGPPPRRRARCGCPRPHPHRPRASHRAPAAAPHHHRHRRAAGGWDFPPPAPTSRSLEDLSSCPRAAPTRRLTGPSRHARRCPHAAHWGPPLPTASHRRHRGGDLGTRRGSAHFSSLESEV

[5] = Solubility of the compound at 100 uM; format: physicochemical
Outline: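 Compounds were inspected for visible precipitation at the concentrations used in the oocyte assays.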

[6] = target: Glutamate receptor ionotropic, NMDA 2A (Rattus norvegicus) (UniProt Q00959); assay: Agonist activity at rat GluN2A expressed in Xenopus laevis oocytes assessed effect on current response at holding potential -60 mV by two-electrode voltage clamp method relative to L-glutamate/glycine; format: cell-based; outline: as §1
[7] = target: Glutamate receptor ionotropic, NMDA 2B (Rattus norvegicus) (UniProt Q00960); assay: Agonist activity at rat GluN2B expressed in Xenopus laevis oocytes assessed as effect on current response at holding potential -60 mV by two-electrode voltage clamp method relative to L-glutamate/glycine; format: cell-based; outline: as §1
[8] = target: Glutamate receptor ionotropic, NMDA 2C (Rattus norvegicus) (UniProt Q00961); assay: Agonist activity at rat GluN2C expressed in Xenopus laevis oocytes assessed effect on current response at holding potential -60 mV by two-electrode voltage clamp method relative to L-glutamate/glycine; format: cell-based; outline: as §1
[9] = target: Glutamate receptor ionotropic, NMDA 2D (Rattus norvegicus) (UniProt Q62645); assay: Agonist activity at rat GluN2D expressed in Xenopus laevis oocytes assessed as effect on current response at holding potential -60 mV by two-electrode voltage clamp method relative to L-glutamate/glycine; format: cell-based; outline: as §1

Row | SMILES | Activity [1] | Activity [2] | Activity [3] | Activity [4] | solubility [5] | Activity [6] | Activity [7] | Activity [8] | Activity [9]
1 | O=C(O)c1cccc(/C=C/c2ccc3cc(O)c(C(=O)O)cc3c2)c1 | 90.3% | 70% | 76.8% | 61.4% | Soluble | – | – | – | –
2 | O=C(O)c1ccc2cc(C3CC3)ccc2c1 | 97% | 97% | 97% | 94% | Soluble | inactive | inactive | inactive | inactive
3 | CC(C)CNC(=O)c1ccc2cc(C(=O)O)ccc2c1 | 65% | 65% | 46% | 99% | Soluble | – | – | – | –
4 | O=C(O)c1cc2cc(/C=C/c3ccccc3C(=O)O)ccc2cc1O | 92.1% | 84.5% | 83.7% | 103% | Soluble | – | – | – | –
5 | O=C(O)c1ccc2cc(CCCCc3ccccc3)ccc2c1 | 118% | 120% | 123% | 115% | Soluble | inactive | inactive | inactive | inactive
6 | CC(C)C/C=C/c1ccc2cc(C(=O)O)ccc2c1 | 135% | 152% | 264% | 220% | Soluble | inactive | inactive | inactive | inactive
7 | CC(C)CC#Cc1ccc2cc(C(=O)O)ccc2c1 | 104% | 99% | 125% | 110% | Soluble | inactive | inactive | inactive | inactive
8 | CC(C)CCCc1ccc2ccc(C(=O)O)cc2c1 | 123% | 120% | 115% | 80% | Soluble | inactive | inactive | inactive | inactive
9 | CC(C)CC(Cc1ccc2cc(C(=O)O)ccc2c1)C(=O)O (racemic) | 104% | 78% | 118% | 85% | Soluble | inactive | inactive | inactive | inactive
10 | CC(CCCc1ccc2cc(C(=O)O)ccc2c1)C(=O)O (racemic) | 110% | 85% | 98% | 107% | Soluble | inactive | inactive | inactive | inactive
11 | O=C(O)c1ccc(/C=C/c2ccc3cc(O)c(C(=O)O)cc3c2)cc1 | 89.7% | 89% | 85.2% | 67% | Soluble | – | – | – | –
12 | CC(C)COC(=O)c1ccc2cc(C(=O)O)ccc2c1 | 159% | 179% | 144% | 169% | Soluble | – | – | – | –
13 | CC(C)CCC(=O)c1ccc2cc(C(=O)O)ccc2c1 | 128% | 82% | 99% | 79% | Soluble | – | – | – | –
14 | COc1cccc(/C=C/c2ccc3cc(O)c(C(=O)O)cc3c2)c1 | 52.4% | 24.9% | 30.8% | 29.9% | Soluble | – | – | – | –
15 | CC(C)CSCc1ccc2cc(C(=O)O)ccc2c1 | 113% | 77% | 105% | 100% | Soluble | – | – | – | –
16 | CC(C)CCCc1ccc2cc(O)c(C(=O)O)cc2c1 | 78% | 113% | 113% | 180% | Soluble | inactive | inactive | inactive | inactive
17 | COc1ccccc1/C=C/c1ccc2cc(O)c(C(=O)O)cc2c1 | 105% | 74% | 61.7% | 71% | Soluble | – | – | – | –

Row | SMILES | Activity [1] | Activity [2] | Activity [3] | Activity [4] | solubility [5] | Activity [6] | Activity [7] | Activity [8] | Activity [9]
18 | CCCCCc1ccc2cc(C(=O)O)ccc2c1Br | 73% | 52% | 97% | 99% | Soluble | inactive | inactive | inactive | inactive
19 | O=C(O)c1cc2cc(CCc3ccccc3C(=O)O)ccc2cc1O | 91.8% | 85.2% | 94.1% | 80.7% | Soluble | – | – | – | –
20 | CC(CCCc1ccc2cc(C(=O)O)ccc2c1)CC(=O)O (racemic) | 60% | 64% | 96% | 71% | Soluble | inactive | inactive | inactive | inactive
21 | CCCCCc1ccc2cc(CO)ccc2c1 | 89% | 84% | 76% | 85% | Soluble | inactive | inactive | inactive | inactive
22 | O=C(O)c1ccc(CCc2ccc3cc(O)c(C(=O)O)cc3c2)cc1 | 102% | 95.8% | 115% | 92.6% | Soluble | – | – | – | –
23 | CCC/C=C/c1ccc2cc(C(=O)O)ccc2c1 | 51% | 58% | 82% | 68% | Soluble | inactive | inactive | inactive | inactive
24 | CC(C)C(=O)OCc1ccc2cc(C(=O)O)ccc2c1 | 73% | 45% | 56% | 42% | Soluble | – | – | – | –
25 | CCCCCc1ccc2cc(CC(=O)O)ccc2c1 | 67% | 67% | 60% | 37% | Soluble | inactive | inactive | inactive | inactive
26 | O=C(O)c1cc2cc(/C=C/c3ccccc3)ccc2oc1=O | 95.1% | 92% | 114% | 119% | Soluble | – | – | – | –
27 | CC(C)CCCc1ccc2cc(C(=O)O)c(O)cc2c1 | 178% | 309% | 357% | 301% | Soluble | inactive | inactive | inactive | inactive
28 | COc1ccc(/C=C/c2ccc3cc(O)c(C(=O)O)cc3c2)cc1 | 42.7% | 36% | 39.6% | 39% | Soluble | – | – | – | –
29 | O=C(O)c1cc2cc(CCc3ccccc3)ccc2cc1O | 71.4% | 54.3% | 46.8% | 32.1% | Soluble | – | – | – | –
30 | CC(C)COCc1ccc2cc(C(=O)O)ccc2c1 | 83% | 49% | 83% | 72% | Soluble | – | – | – | –
31 | O=C(O)c1ccc2cc(I)c3ccccc3c2c1 | 109% | 101% | 65.9% | 47.7% | Soluble | inactive | inactive | inactive | inactive
32 | CC(C/C=C/c1ccc2cc(C(=O)O)ccc2c1)C(=O)O (racemic) | 107% | 97% | 105% | 97% | Soluble | inactive | inactive | inactive | inactive
33 | O=C(O)c1cc2ccc(/C=C/c3ccccc3)cc2cc1C(=O)O | 55% | 66.7% | 37.1% | 38.6% | Soluble | – | – | – | –
